# Assay outcomes as filed in PubChem BioAssay.
# An excerpt weighted towards active compounds, which were near 1.9% of everything screened.
# Rtt109 HAT inh: inhibitors of C. albicans Rtt109/Vps75 HAT, primary screen, biochemical, ThioGlo CoA-SH fluorescence, plate reader; Histone acetyltransferase RTT109 (Candida albicans (strain SC5314 / ATCC MYA-2876)), …; purified Rtt109/Vps75, 4 h; inhibition, % at 34.9 µM; 0.16% of 330,000 active; AID 540336, 2011;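 active = inhibition of at least 50% in every replicate; inconclusive = best replicate reaches 50% inhibition but some replicates fall short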
# Target sequence (Q5AAJ8 whole entry, looked up): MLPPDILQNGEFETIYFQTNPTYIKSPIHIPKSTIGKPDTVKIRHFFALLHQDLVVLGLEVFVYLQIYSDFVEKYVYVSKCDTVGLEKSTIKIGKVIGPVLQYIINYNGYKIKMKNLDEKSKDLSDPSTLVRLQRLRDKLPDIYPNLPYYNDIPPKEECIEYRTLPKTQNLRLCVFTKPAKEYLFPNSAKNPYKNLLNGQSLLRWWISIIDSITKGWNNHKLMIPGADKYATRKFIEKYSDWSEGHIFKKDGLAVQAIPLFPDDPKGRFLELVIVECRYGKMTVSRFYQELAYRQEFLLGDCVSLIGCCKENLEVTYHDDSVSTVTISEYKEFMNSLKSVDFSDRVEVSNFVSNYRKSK
# SR-BI HDL uptake: inhibitors of SR-BI mediated HDL lipid uptake, primary screen, ldlA[mSR-BI] cells, fluorescence, single point | Scavenger receptor class B member 1 (Mus musculus), Q61009 | ldlA[mSR-BI] CHO cells, DiI-HDL uptake fluorescence, 3 h | inhibition, % at 12.5 µM | 0.96% of 320,000 active | AID 488896, 2010;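 active = mean replicate inhibition of at least 70% and a set share of replicates each scoring 70 or more; inconclusive = meets just one of the two criteria; inactive = fails both criteria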;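 note: 0% = median of neutral control wells and 100% = median of positive control wells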
# HIV Env fusion: inhibitors of HIV-1 Env-driven cell-cell fusion, primary screen, HeLa-JRFL effector, CEM21 target cells, luciferase; AID 651610, 2012; 1.1% of 360,000 active; inhibition, % at 12.3 µM;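 active = mean replicate inhibition score of at least 50 and every replicate individually at or above 50; inconclusive = only one of the two criteria met; inactive = mean below 50 and not all replicates reaching 50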;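 note: 0% = plate neutral controls and 100% = maraviroc near 300 nM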
# PglD DTNB: C. jejuni PglD acetyltransferase inhibitors, primary screen, biochemical, DTNB colorimetric, single point. UDP-N-acetylbacillosamine N-acetyltransferase PglD (Campylobacter jejuni). inhibition, % at 12.5 µM. purified PglD enzyme, DTNB colorimetric CoA detection. AID 602405, 2012. 0.098% of 360,000 active; in the data active = inhibition above about 16%, passing the limit was not always enough; inconclusive = no clear call, values can overlap the other calls
# Glyco luc inh: increase of ERlucT glycosylation luciferase signal, primary screen, N-linked glycosylation inhibitor project, D54 ERlucT cells, luminescence, set 2 | AID 588692, 2011 | D54 ERlucT glycosylation luciferase reporter, 24 h; percent of 100 nM tunicamycin response | reporter increase, % at 12.5 µM | 0.23% of 360,000 active;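 active = mean luciferase reporter signal, scaled so untreated is 0 and the glycosylation-blocking control 100, at or above a set limit in every replicate; inconclusive = mean reaches the limit but not every replicate does; inactive = mean below the limit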;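 note: luciferase carries N-glycosylation sites so blocking glycosylation raises the light; 0% = median of neutral control wells and 100% = median of 100 nM tunicamycin wells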
# SR-BI uptake up: activators of SR-BI mediated DiI-HDL uptake, primary screen, ldlA[mSR-BI] CHO cells, DiI fluorescence; 3 h; 100 = double the neutral-control signal; activation, % at 12.5 µM; 0.096% of 320,000 active; AID 504775, 2011;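 active = mean replicate activation of at least 60% and every replicate at or above 60%; inconclusive = mean or all-replicate condition met, but not both; inactive = mean below 60% and not all replicates reaching 60%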;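 note: 0% = median plate neutral-control signal and 100% = twice that signal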
#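 Test system: SR-BI-overexpressing, LDLR-lacking CHO cells; Medium: Ham's F12 with 0.5% BSA, HEPES 25 mM, pH 7.4; Schedule: 3 h, 37 °C; Technique: bottom-read fluorescence, 550/595 nm.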
# Starred values were filed as active, the others as inactive; ? = inconclusive; · = no result given; [ ] = another dose, or the depositor's remark.
SMILES,Rtt109 HAT inh,SR-BI HDL uptake,HIV Env fusion,PglD DTNB,Glyco luc inh,SR-BI uptake up
C[C@H](CO)N1C[C@H](C)[C@@H](CN(C)S(=O)(=O)c2ccccc2)Oc2c(NC(=O)Cc3ccccc3)cccc2C1=O,-1,-20,-42,-9,28*,20
COc1cc(NC(=O)c2ccccc2F)ccc1NC(=O)c1cc2ccccc2o1,-9,87*,-6,-6,?,-87
Cc1[nH]n(-c2ccccc2)c(=O)c1/C=N/NC(=O)c1ccc(O)cc1O,-5,44,·,-3,2,-44
CN(C)S(=O)(=O)c1ccc(-c2csc(N/N=C/c3ccco3)n2)cc1,-7,·,29,·,-2,·
COc1ccc(CNC(=O)Cc2nn(C)c(=O)c3ccccc23)cc1,-3,-4,·,·,-3,4
CCN(C[C@H]1N[C@@](C)(C(=O)OC)[C@H]2C(=O)N(Cc3ccccc3)C(=O)[C@@H]12)S(=O)(=O)c1ccc(F)cc1,-3,3,37,-2,1,-3
C[C@H](CO)N1C[C@H](C)[C@@H](CN(C)C(=O)NC2CCCCC2)OCc2ccccc2-c2ccccc2C1=O,·,·,30[16.7 µM],-4,·,·
CCCN1C(=O)/C(=C/C=C2\N(CC)c3ccccc3C2(C)C)SC1=S,2,48,5,7,0,-48
O=C(Nc1cccc(NC(=O)c2ccc(F)cc2)c1)c1ccc(F)cc1,-5,76*,3,-3,0,-76
C[C@@H]1CN([C@H](C)CO)C(=O)c2cccc(NC(=O)c3ccncc3)c2O[C@@H]1CN(C)Cc1ccc(C(=O)O)cc1,-6,-33,114*,1,1,33
C[C@@H]1CN([C@H](C)CO)C(=O)c2cccc(N(C)C)c2O[C@@H]1CN(C)S(=O)(=O)c1cn(C)cn1,·,·,0[16.7 µM],2,·,·
C=CC[C@H](CC(=O)N(CCO)Cc1ccccc1)C(=O)N[C@H](COC(=O)[C@@H](CC=C)CC(=O)OC(C)(C)C)Cc1c[nH]c2ccccc12,6,-22,64*,2,-3,22
Oc1ccccc1Nc1nc(-c2ccccc2O)nc2ccccc12,3,93*,23,1,-5,-93
C/C(=N\NC(N)=S)c1ccccc1,4,86*,-21,0,1,-86
CNC(=S)Nc1cc2oc3ccccc3c2cc1OC,12,94*,-4,0,3,-94
CC(C)CCN(C(=O)c1csnn1)C(C(=O)NC1CCCCC1)c1ccc(F)cc1 (stereo not given),-5,-14,59*,0,0,14
CN1C(=O)CC(C(=O)Nc2ccccc2F)SC1=Nc1ccc2c(c1)OCO2 (stereo not given),-7,73*,-19,·,1,-73
COc1cccc(S(=O)(=O)Nc2ccc3c(c2)OC[C@H](C)NC[C@H](C)[C@H](OC)CN(C)C3=O)c1,·,·,16[16.7 µM],1,·,·
CCOC(=O)c1ccc(S(=O)(=O)N2CCC(C(=O)O)CC2)cc1,10,-69,-89,11,-2,69*
COc1ccc(S(=O)(=O)N2CCCC2)cc1Br,-6,4,-147,-3,1,-4
COc1cc2[nH]c(C(=O)Nc3ccc4c(c3)OCCO4)cc2c(OC)c1OC,-22,86*,-17,-2,-5,-86
COC(=O)[C@@]1(C)[C@H]2C(=O)N(Cc3ccccc3)C(=O)[C@H]2[C@H]2CN=C(SCc3ccc(C#N)cc3)N21,8,-10,75*,-6,-1,10
C[C@H](NC(=O)C[C@H]1C[C@@H]2c3cc(NC(=O)NC4CCCCC4)ccc3O[C@@H]2[C@H](CO)O1)c1ccccc1,·,·,-4[16.7 µM],-3,·,·
COc1cccc(OCCn2cc(C(=O)c3ccco3)c3ccccc32)c1,-4,·,66*,-4,-2,·
CO/N=C/c1ccc(N2CCN(C(=O)c3cccc(C(F)(F)F)c3)CC2)c([N+](=O)[O-])c1,-2,24,68*,-9,-5,-24
SMILES,Rtt109 HAT inh,SR-BI HDL uptake,HIV Env fusion,PglD DTNB,Glyco luc inh,SR-BI uptake up
COc1cc2c(cc1OC)C(c1cccs1)N(C(=O)c1cccc(S(=O)(=O)N(C)C)c1)CC2 (stereo not given),11,·,12,·,32*,·
COc1cc2c(cc1NC(=S)Nc1ccccc1C)oc1ccccc12,-1,57,·,-8,-1,-57
COc1ccc(C(=O)Nc2ccc(C)c(S(=O)(=O)N3CCCCCC3)c2)cc1,2,81*,13,·,-5,-81
CO[C@@H]1CN(C)C(=O)c2ccc(NC(C)=O)cc2OC[C@@H](C)N(C(=O)c2ccc(F)cc2)C[C@@H]1C,·,·,-8[16.7 µM],1,·,·
O=C(C[C@@H]1CC[C@H]2[C@@H](COC[C@H](O)CN2Cc2cc(F)ccc2F)O1)N[C@@H]1CCN(Cc2ccccc2)C1,·,·,9[16.7 µM],0,·,·
COC(=O)N/N=C/c1cc(Cl)cc(Cl)c1OCc1ccc(F)cc1,6,84*,-23,-2,-3,-84
Cc1cc(C2=NNC(=NC3CCCCC3)SC2)c(C)n1-c1c(C)n(C)n(-c2ccccc2)c1=O,2,7,-25,-10,-2,-7
CCOC(=O)/C(=N\Nc1ccc(OC)cc1)c1csc(Nc2ccccc2)n1,1,99*,·,·,-4,-99
CNC(=O)C[C@@H]1CC[C@H]2[C@H](COc3ccc(NC(=O)Nc4ccccc4)cc3C(=O)N2C)O1,·,·,0[16.7 µM],0,·,·
COC(=O)c1c2oc(c1C(=O)OC)C(=O)N[C@H](Cc1ccccc1)Cn1cc(nn1)[C@H](Cc1ccccc1)NC(=O)N[C@H](CO)CC2,·,·,22[16.7 µM],-5,·,·
COc1ccc(N2CCN(c3ncnc4scc(-c5ccc(C)cc5)c34)CC2)cc1,52*,39,35,-2,-8,-39
COc1ccc(S(=O)(=O)N2CCOCC2)cc1OC,5,-12,15,·,0,12
COc1ccc(C2CC3(CC(C)(C)NC(=S)N3)Oc3cc(O)cc(C)c32)cc1 (stereo not given),11,-2,-201,·,-9,2
COC(=O)Cc1nnn2c1[C@H](C)[C@H](c1ccccc1Br)OC[C@H](C)C2,·,·,-9,·,·,·
